Measured values reported in ChEMBL document CHEMBL3621160, “Pseudosaccharin amines as potent and selective KV1.5 blockers” (Bioorg Med Chem Lett, 2015).

What was measured:
[1] = target: Melanocyte-stimulating hormone receptor (Homo sapiens) (UniProt Q01726); experiment: Inhibition of human MC1 receptor at 10 uM relative to control
How it was run: (§1)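 Screening panel of over 37 receptors and enzymes relevant to cardiovascular effects or toxicity. Each target was tested at a single concentration of 10 µM, with % activity reported.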

[2] = target: D(3) dopamine receptor (Homo sapiens) (UniProt P35462); experiment: Inhibition of human dopamine D3 receptor at 10 uM relative to control; how it was run: as §1
Chain of D(3) dopamine receptor (Homo sapiens) (P35462 whole entry): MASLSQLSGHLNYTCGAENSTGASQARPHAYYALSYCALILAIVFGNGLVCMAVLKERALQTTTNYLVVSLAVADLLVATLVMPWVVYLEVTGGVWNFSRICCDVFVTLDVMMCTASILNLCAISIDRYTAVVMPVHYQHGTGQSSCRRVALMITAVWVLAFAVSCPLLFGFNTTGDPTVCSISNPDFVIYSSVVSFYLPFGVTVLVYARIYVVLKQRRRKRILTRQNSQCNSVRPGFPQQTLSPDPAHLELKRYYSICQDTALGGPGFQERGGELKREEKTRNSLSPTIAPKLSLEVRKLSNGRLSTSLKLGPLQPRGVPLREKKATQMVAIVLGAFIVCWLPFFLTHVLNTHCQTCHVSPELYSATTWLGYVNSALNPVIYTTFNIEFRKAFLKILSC

[3] = target: Histamine H2 receptor (Homo sapiens) (UniProt P25021); experiment: Inhibition of human histamine H2 receptor at 10 uM relative to control; how it was run: as §1
Chain of Histamine H2 receptor (Homo sapiens) (P25021 whole entry): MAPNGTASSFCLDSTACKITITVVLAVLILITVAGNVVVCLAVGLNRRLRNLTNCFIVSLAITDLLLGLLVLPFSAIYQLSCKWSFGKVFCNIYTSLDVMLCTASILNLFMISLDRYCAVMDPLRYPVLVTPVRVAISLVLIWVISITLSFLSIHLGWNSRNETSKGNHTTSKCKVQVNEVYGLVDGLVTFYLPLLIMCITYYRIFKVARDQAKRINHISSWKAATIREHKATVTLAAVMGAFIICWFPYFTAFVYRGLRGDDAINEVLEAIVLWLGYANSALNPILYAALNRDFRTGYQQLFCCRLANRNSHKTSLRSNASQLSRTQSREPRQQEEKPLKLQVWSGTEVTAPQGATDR

[4] = species: Rattus norvegicus; experiment: Inhibition of rat choline transporter at 10 uM relative to control
How it was run: (§2)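 Single-concentration screen at 10 µM across a panel of over 37 receptors and enzymes linked to cardiovascular effects or toxicity. Read-out is percent activity.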

[5] = target: D(2) dopamine receptor (Homo sapiens) (UniProt P14416); experiment: Inhibition of human dopamine D2S receptor at 10 uM relative to control; how it was run: as §1
Chain of D(2) dopamine receptor (Homo sapiens) (P14416 whole entry): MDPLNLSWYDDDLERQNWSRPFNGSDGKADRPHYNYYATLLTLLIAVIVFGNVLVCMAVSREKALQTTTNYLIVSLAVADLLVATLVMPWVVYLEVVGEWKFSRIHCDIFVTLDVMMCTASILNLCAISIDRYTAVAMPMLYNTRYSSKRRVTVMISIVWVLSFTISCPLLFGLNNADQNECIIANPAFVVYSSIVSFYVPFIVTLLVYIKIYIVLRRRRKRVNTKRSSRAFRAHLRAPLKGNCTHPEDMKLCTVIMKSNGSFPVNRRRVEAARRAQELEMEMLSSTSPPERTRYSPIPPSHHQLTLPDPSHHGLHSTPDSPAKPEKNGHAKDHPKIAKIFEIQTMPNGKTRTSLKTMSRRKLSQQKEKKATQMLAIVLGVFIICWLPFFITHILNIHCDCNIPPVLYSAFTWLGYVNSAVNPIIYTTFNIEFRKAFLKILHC

[6] = species: Rattus norvegicus; experiment: Inhibition of rat muscarinic acetylcholine receptor at 10 uM relative to control; how it was run: as §2
[7] = species: Rattus norvegicus; experiment: Inhibition of rat L-type calcium channel dihydropyridine binding site at 10 uM relative to control; how it was run: as §2
[8] = target: Cannabinoid receptor 1 (Homo sapiens) (UniProt P21554); experiment: Inhibition of human CB1 receptor at 10 uM relative to control; how it was run: as §1
[9] = Plasma concentration in rat at 3 mg/kg, iv administered as infusion for 5 mins; type: ADME, organism-based
How it was run: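 Rats were dosed at 3 mg/Kg. QT interval on ECG, mean blood pressure (% change) and plasma concentration were measured. Values are means of 2-4 experiments.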

[10] = target: Androgen receptor (Rattus norvegicus) (UniProt P15207); experiment: Inhibition of rat testosterone receptor at 10 uM relative to control; how it was run: as §1
Chain of Androgen receptor (Rattus norvegicus) (P15207 whole entry S389L): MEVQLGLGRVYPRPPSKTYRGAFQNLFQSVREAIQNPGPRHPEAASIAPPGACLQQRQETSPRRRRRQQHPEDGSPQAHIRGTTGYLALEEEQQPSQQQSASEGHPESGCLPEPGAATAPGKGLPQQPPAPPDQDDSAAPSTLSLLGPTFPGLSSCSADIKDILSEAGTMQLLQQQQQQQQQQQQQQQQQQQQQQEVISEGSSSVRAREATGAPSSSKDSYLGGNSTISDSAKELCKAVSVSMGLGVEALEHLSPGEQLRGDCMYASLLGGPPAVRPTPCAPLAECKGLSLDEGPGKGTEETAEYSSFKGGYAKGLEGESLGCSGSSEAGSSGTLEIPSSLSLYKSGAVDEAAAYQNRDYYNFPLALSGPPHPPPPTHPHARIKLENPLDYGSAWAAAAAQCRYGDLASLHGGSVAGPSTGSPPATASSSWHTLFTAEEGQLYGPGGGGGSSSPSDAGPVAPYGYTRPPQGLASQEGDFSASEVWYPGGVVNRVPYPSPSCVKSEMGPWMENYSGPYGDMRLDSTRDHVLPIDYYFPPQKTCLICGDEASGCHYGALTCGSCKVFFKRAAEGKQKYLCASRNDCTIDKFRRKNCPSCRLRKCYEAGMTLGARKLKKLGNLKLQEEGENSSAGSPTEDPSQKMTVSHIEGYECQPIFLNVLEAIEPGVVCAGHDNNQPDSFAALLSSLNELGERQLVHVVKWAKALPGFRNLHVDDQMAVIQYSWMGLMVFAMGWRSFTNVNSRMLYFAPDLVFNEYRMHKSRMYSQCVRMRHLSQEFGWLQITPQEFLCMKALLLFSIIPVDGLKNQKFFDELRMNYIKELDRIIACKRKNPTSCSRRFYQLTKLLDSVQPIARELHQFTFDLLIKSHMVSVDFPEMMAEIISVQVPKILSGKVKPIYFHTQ

[11] = target: B1 bradykinin receptor (Homo sapiens) (UniProt P46663); experiment: Inhibition of human bradykinin B1 receptor at 10 uM relative to control; how it was run: as §1
[12] = target: D(1A) dopamine receptor (Homo sapiens) (UniProt P21728); experiment: Inhibition of human dopamine D1 receptor at 10 uM relative to control; how it was run: as §1
Chain of D(1A) dopamine receptor (Homo sapiens) (P21728 whole entry): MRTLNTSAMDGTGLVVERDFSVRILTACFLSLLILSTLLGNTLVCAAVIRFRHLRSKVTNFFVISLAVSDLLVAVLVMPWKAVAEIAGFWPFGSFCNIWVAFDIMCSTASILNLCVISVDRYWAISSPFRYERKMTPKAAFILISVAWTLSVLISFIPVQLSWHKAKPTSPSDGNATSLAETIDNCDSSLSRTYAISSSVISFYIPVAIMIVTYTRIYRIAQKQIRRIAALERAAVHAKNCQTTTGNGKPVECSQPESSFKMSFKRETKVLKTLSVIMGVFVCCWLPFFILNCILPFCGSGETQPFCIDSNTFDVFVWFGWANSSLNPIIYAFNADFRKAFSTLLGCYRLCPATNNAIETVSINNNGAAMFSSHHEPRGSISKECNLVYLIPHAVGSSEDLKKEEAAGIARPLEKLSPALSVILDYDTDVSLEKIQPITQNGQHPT

[13] = species: Homo sapiens; experiment: Inhibition of sodium channel (unknown origin) at 10 uM relative to control
How it was run: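 Calcium (ICa) and sodium (INa) currents were measured as percent inhibition at a single concentration of 10 µM. Values are means of 2-4 experiments.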

[14] = target: Estrogen receptor (Homo sapiens) (UniProt P03372); experiment: Inhibition of human ER-alpha at 10 uM relative to control; how it was run: as §1
Chain of Estrogen receptor (Homo sapiens) (P03372 whole entry): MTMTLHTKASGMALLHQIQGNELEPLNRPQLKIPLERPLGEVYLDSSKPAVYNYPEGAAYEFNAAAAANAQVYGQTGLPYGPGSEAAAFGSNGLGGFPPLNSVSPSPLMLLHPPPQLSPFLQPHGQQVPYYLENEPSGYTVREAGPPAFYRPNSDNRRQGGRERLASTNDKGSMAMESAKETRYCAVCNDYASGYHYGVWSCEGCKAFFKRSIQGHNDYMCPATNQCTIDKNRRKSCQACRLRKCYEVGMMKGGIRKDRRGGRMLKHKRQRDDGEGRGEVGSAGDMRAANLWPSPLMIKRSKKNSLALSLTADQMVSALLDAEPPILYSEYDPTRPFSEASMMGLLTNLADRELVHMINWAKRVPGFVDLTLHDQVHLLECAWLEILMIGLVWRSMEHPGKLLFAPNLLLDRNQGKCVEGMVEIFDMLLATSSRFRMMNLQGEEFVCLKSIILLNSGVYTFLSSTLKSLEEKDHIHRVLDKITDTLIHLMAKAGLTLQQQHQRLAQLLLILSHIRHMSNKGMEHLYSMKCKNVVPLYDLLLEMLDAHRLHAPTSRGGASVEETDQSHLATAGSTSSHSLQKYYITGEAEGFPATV

[15] = Oral bioavailability in rat at 5 mg/kg; type: ADME, organism-based; settings: in vivo
How it was run: (§3)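 Rats (3 per compound) received intra-arterial infusion over 10 min or oral gavage. Vehicle for both routes was 40% PEG 400, 40% water and 20% ethanol. Values are means of 3 animals.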

[16] = target: Calcitonin receptor (Homo sapiens) (UniProt P30988); experiment: Inhibition of human calcitonin receptor at 10 uM relative to control; how it was run: as §1
[17] = target: Neuropeptide Y receptor type 1 (Homo sapiens) (UniProt P25929); experiment: Inhibition of human NPY1-R at 10 uM relative to control; how it was run: as §1
[18] = species: Homo sapiens; experiment: Inhibition of human nicotinic acetylcholine receptor at 10 uM relative to control; how it was run: as §2
[19] = target: Adenosine receptor A3 (Homo sapiens) (UniProt P0DMS8); experiment: Inhibition of human adenosine A3 receptor at 10 uM relative to control; how it was run: as §2
[20] = target: Mineralocorticoid receptor (Rattus norvegicus) (UniProt P22199); experiment: Inhibition of rat aldosterone receptor at 10 uM relative to control; how it was run: as §1
[21] = species: Rattus norvegicus; experiment: Inhibition of rat opioid receptor at 10 uM relative to control; how it was run: as §2
[22] = target: Histamine H1 receptor (Homo sapiens) (UniProt P35367); experiment: Inhibition of human histamine H1 receptor at 10 uM relative to control; how it was run: as §1
Chain of Histamine H1 receptor (Homo sapiens) (P35367 whole entry): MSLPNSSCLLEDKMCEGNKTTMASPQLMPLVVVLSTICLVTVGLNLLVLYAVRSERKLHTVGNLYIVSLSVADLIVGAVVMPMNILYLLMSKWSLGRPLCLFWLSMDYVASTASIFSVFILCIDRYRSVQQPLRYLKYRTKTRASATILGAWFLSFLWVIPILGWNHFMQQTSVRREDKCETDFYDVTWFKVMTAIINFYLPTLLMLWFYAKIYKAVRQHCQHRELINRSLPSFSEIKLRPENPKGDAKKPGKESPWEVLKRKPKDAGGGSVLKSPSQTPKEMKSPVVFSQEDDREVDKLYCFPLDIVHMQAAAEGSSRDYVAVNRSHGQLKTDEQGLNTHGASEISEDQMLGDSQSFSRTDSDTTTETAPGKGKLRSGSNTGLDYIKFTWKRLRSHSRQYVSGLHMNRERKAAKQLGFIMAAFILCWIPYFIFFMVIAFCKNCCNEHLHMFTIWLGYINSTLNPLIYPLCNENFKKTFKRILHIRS

[23] = target: Acetylcholinesterase (Homo sapiens) (UniProt P22303); experiment: Inhibition of human acetylcholinesterase at 10 uM relative to control
Chain of Acetylcholinesterase (Homo sapiens) (P22303 whole entry, canonical isoform): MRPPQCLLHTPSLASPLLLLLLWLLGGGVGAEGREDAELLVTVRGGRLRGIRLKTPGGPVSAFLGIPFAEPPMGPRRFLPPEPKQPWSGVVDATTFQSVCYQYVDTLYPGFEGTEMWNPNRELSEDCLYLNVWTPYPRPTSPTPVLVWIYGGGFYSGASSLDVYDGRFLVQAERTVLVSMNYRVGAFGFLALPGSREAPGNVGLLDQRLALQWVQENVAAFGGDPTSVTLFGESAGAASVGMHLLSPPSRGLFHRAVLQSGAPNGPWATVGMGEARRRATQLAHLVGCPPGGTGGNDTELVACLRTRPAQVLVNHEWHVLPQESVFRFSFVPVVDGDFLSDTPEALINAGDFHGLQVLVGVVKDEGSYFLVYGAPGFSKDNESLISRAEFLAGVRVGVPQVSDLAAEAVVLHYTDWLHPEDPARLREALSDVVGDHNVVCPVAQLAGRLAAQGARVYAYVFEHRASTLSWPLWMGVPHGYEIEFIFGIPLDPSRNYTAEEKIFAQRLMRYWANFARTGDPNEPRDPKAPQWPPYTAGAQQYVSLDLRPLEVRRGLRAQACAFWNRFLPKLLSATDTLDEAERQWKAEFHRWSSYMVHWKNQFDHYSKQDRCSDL

[24] = target: Carnitine O-palmitoyltransferase 1, liver isoform (Rattus norvegicus) (UniProt P32198); experiment: Inhibition of rat carnitine palmitoyltransferase-1 at 10 uM relative to control; how it was run: as §1
[25] = Clearance in rat at 2 mg/kg administered as intra-arterial infusion for 10 mins and 5 mg/kg, po; type: ADME, organism-based; settings: in vivo, iv; how it was run: as §3
[26] = Metabolic stability in mouse liver microsomes assessed as compound remaining at 3 uM after 10 mins; type: ADME; settings: read-out: Stability
How it was run: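 Parent compound at 3 µM was incubated 10 min in human, rat or mouse liver microsomes with appropriate co-factors. Read-out is percent of parent remaining.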

[27] = target: Potassium voltage-gated channel subfamily A member 5 (Homo sapiens, UniProt P22460); experiment: Inhibition of human KV1.5 expressed in mouse L929 cells assessed as decrease in ultrarapid potassium current amplitude; type: cell-based
Chain of Potassium voltage-gated channel subfamily A member 5 (P22460 whole entry): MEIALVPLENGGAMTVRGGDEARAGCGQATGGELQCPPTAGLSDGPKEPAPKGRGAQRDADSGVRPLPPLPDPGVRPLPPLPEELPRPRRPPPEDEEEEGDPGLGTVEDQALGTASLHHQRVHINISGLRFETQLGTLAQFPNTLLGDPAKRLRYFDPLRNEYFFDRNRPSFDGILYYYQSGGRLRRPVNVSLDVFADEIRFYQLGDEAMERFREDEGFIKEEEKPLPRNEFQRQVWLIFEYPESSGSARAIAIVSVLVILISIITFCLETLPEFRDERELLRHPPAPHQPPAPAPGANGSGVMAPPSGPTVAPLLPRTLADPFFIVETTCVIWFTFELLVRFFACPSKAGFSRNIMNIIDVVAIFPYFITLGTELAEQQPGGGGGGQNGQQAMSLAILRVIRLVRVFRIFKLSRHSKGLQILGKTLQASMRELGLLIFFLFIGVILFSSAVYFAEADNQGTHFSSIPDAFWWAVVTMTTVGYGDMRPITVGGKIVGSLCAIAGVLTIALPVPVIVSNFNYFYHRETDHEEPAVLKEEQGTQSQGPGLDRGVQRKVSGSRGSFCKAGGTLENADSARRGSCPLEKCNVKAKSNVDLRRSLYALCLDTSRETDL
How it was run: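 Potassium current block was measured in mouse fibroblast L929 cells expressing human KV1.5. IC50 values are means of 2-4 experiments.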

[28] = species: Oryctolagus cuniculus; experiment: Toxicity in rabbit assessed as increase in gastrointestinal motility; type: organism-based; settings: in vivo

Compound | inhibition [2] [%] | inhibition [3] [%] | inhibition [4] [%] | inhibition [5] [%] | inhibition [6] [%] | inhibition [7] [%] | concentration at 5 min [9] [µM] | inhibition [10] [%] | inhibition [12] [%] | inhibition [13] [%] | inhibition [14] [%] | bioavailability [15] [%] | inhibition [18] [%] | inhibition [21] [%] | inhibition [22] [%] | inhibition [23] [%] | inhibition [24] [%] | clearance [25] [mL/min/kg] | remaining at 10 min, 3 µM [26] [%] | IC50 [27] [nM] | other results
COc1cccc2c1C(NC[C@]1(c3ccccc3)CC[C@H](NC(=O)OC(C)C)CC1)=NS2(=O)=O | 11 | 19 | 1 | -2 | 15 | 13 | 38 | 20 | 3 | 14 | 4 | 7.2 | 10 | 64 | 13 | 55 | 0 | 9.4 | < 1 | 52 | inhibition [1]: -6%; inhibition [8]: -8%; inhibition [11]: -4%; inhibition [16]: 4%; inhibition [17]: 8%; inhibition [19]: 64%; inhibition [20]: 16%
COc1cccc2c1C(NC[C@]1(c3ccccc3)CC[C@H](O)CC1)=NS2(=O)=O | -9 | 19 | 17 | 4 | 24 | 3 | 153 | 2 | 0 | 27 | -1 | 34 | 12 | 23 | 19 | 53 | 4 | 27 | 53 | 34 | Activity [28]: Toxic
